A selection: hits, their analogues and other compounds. The true share with any hit is near 2.2%.
b-catenin transl = modulators of beta-catenin nuclear translocation, primary screen, imaging, HeLa cells, immunofluorescence, high-content; hit rate 0.3% among 190,000; AID 1665, 2009; nuclear translocation activity, % at 5 µM;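 active means nuclear translocation activity above 50% at 5 µM, with a well cell count of 50 or more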;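 further: per-cell ratio of nuclear to cytoplasmic median beta-catenin stain intensity; plate controls were DMSO negative control for no effect and GSK-3 inhibitor IX positive control for full effect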
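Read-out: Nuclear/cytoplasmic beta-catenin signal ratio, % activation | Assay system: Human HeLa cell line | Times: 24 h compound exposure at 37°C, 5% CO2 | Signal: Fluorescence imaging of beta-catenin antibody stain plus DAPI | Dosing: 5 µM primary, 0.02–20 µM confirmation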
MT stabilizer = microtubule stabilizers in HeLa cells, primary screen, imaging, high-content imaging | HeLa tubulin immunostaining HCS, 24 h; share of cells brighter than vehicle mean+2SD | % tubulin-high responders, % at 10 µM | hit rate 0.83% among 200,000 | AID 2205, 2009;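 active means plate Z-score above 3 for both tubulin-high and condensed-nucleus cell shares, with cell loss under 80%, at 10 µM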;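 further: anti alpha tubulin signal scored within the nucleus-defined area of each cell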
IEC-6 tox = cytotoxicity in IEC-6 intestinal epithelial cells, primary screen, cytotoxicity control for KLF5 inhibitor project, cell-based, luminescence. IEC-6 cytotoxicity, luminescence viability. inhibition, % at 5 µM. hit rate 0.78% among 290,000. AID 1825, 2009;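 further: 0% = plate median of test compound wells and 100% = cytotoxic reference compound wells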
BaF3 parental = parental Ba/F3 cell viability inhibition, counter-screen for JAK2V617F inhibitor project, murine pro-B, CellTiter-Glo luminescence; CellTiter-Glo ATP luminescence; inhibition, % at 5.6 µM; hit rate 1.1% among 220,000;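 active means inhibition above a per-campaign cutoff, the mean inhibition of all tested compounds plus 3 SD, cut at about 27% in these data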;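 further: 0% = DMSO wells and 100% = JAK Inhibitor I control wells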
APP transl inh = inhibitors of APP translation via 5'UTR reporter, primary screen, APP 5'UTR luciferase, SH-SY5Y cells; SH-SY5Y APP 5'UTR-luciferase reporter, luminescence; inhibition, % at 2 µM; hit rate 0.82% among 190,000;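 active means inhibition above a set limit, derived from the sample mean plus 3 SD, cut at about 45% in these data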
Ba/F3 V617F tox = reduced viability of JAK2V617F-dependent Ba/F3 cells, primary screen, JAK2V617F inhibitor project, cell-based, Ba/F3 EpoR-JAK2V617F, luminescence. hit rate 1.1% among 220,000. inhibition, % at 5.6 µM. ATP luminescence;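 active means inhibition above the campaign mean plus 3 SD over all tested compounds, cut at about 24% in these data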;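 further: cytokine-independent growth of Ba/F3 cells driven by EpoR plus mutant JAK2; 0% = DMSO-treated cells and 100% = JAK inhibitor I control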
IEC-6 tox confirm = cytotoxic compounds in IEC-6 epithelial cells, confirmation, cytotoxicity control, cell-based, luminescence | IEC-6 rat intestinal epithelial viability | shares compounds with IEC-6 tox | inhibition, % at 5 µM | hit rate 63% among 1,900;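 further: 0% = vehicle and 100% = reference cytotoxic drug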
* = called active by the depositor; · = no result given. Unless noted, no stated cut-off is given here; in the data, active means inhibition above about 22%; inactive means the rest.

SMILES | b-catenin transl | MT stabilizer | IEC-6 tox | BaF3 parental | APP transl inh | Ba/F3 V617F tox | IEC-6 tox confirm
CCN1CCN(c2ccc(NC(=O)c3ccc([N+](=O)[O-])o3)cc2Cl)CC1 | 2.2 | 25.6 | 69.6* | 48.4* | 93.6* | 76.2* | 45.5*
CCS(=O)(=O)c1ncc(Cl)c(C(=O)Nc2ccc(C)cc2)n1 | · | · | 74.9* | · | · | · | 41.7*
COc1ccccc1C(=O)N1CCN(c2cccc(Cl)c2)CC1 | 56.4* | 31.1* | 77.4* | 82.6* | 94.8* | 80.1* | 54.6*
O=C(NCc1ccc2c(c1)OCO2)c1nc(S(=O)(=O)Cc2ccccc2)ncc1Cl | · | · | 24.0* | · | · | · | 14.6
COCCN(C(=O)CSc1nnc(-c2cccc(F)c2)n1N)c1c(N)n(CC(C)C)c(=O)[nH]c1=O | · | · | -5.3 | · | · | · | ·
O=C1CC(c2cccnc2)c2cc3c(cc2N1)OCO3 (centres undefined) | -1.6 | 4.1 | -2.0 | 4.2 | 8.3 | -0.7 | ·
O=C(Nc1ccc(N2CCCC2)cc1)c1cc(Cl)ccc1Cl | · | · | 56.5* | · | · | · | 27.1*
CCc1ccc(OC(=O)Nc2ccccc2)cc1 | · | · | -0.2 | · | · | · | ·
O=C(NCc1ccc2c(c1)OCO2)c1nc(S(=O)(=O)Cc2ccccc2F)ncc1Cl | · | · | 35.1* | · | · | · | 12.1
Cc1ccc(CS(=O)(=O)c2ncc(Cl)c(C(=O)Nc3ccc(OC(F)F)cc3)n2)cc1 | · | · | 31.3* | · | · | · | 14.6
Cc1ccc(NC2CCCN(C(=O)CCn3nccc3C)C2)cc1C (centres undefined) | · | · | -7.0 | · | · | · | ·
O=C(O)CCN1C(=O)c2ccc(NC(=O)CCc3ccccc3)cc2C1=O | · | · | -4.3 | · | · | · | ·
O=C(c1ccccn1)N1CCCC(N2CCN(c3ccc(F)cc3)CC2)C1 (centres undefined) | · | · | -11.3 | · | · | · | ·
COc1cc(C(=O)NNC(=O)C2CC=CCC2C(=O)O)cc(OC)c1OC (centres undefined) | -3.0 | 7.5 | 70.1* | 44.4* | 64.8* | 60.3* | -3.2
CC(=O)Nc1ccc(NS(=O)(=O)c2cc(-c3cnc(C4CC4)o3)ccc2C)cc1 | · | · | 23.4* | · | · | · | 23.6*
CCNc1nc(NC(C)C)nc(NS(=O)(=O)c2ccc(C)cc2)n1 | · | · | 10.9 | · | · | · | ·
CCN(CCCNC(=O)CCn1c(=S)[nH]c2cc3c(cc2c1=O)OCO3)c1cccc(C)c1 | · | · | 0.3 | · | · | · | ·
CCN(CC)c1ccc2c(Cl)c(Br)c(=O)oc2c1 | · | 16.2 | 49.5* | 2.9 | 5.1 | 1.5 | 27.0*
COc1cc(OC)c(OC)cc1CCC(C)NC(=O)Cc1ccccc1 (centres undefined) | · | · | -5.7 | · | · | · | ·
Cc1ccccc1NC(=O)c1cccc(N2C(=O)C3C4CC(C(Br)C4Br)C3C2=O)c1 (centres undefined) | · | · | 1.1 | · | · | · | ·
O=C(CCC(=O)Nc1ccccc1)N/N=C/c1cccnc1 | · | · | 3.7 | · | · | · | ·
O=S(=O)(c1cccs1)N1CCN(Cc2nc3ccccc3s2)CC1 | · | 4.3 | 5.4 | 5.1 | -5.4 | 1.6 | ·
O=C1COc2ccc(N3C(=O)C=CC3=O)cc2N1 | 1.4 | 5.0 | 2.7 | 4.0 | 26.6 | -1.4 | ·
Cc1nsc2nc3c(F)c(F)c(F)c(F)c3cc12 | · | · | 29.4* | · | · | · | 5.2
COc1cccc(N2C(N)=NC(N)=NC2(C)C)c1 | 0.9 | 3.5 | 54.1* | 92.9* | -9.1 | 94.5* | 41.8*
SMILES | b-catenin transl | MT stabilizer | IEC-6 tox | BaF3 parental | APP transl inh | Ba/F3 V617F tox | IEC-6 tox confirm
O=C1C(C=NCc2ccncc2)=C(O)c2ccccc21 | -4.5 | 0.8 | -0.4 | 1.9 | -17.1 | -4.9 | ·
CC(=O)N1CCN(c2ccc(NC(=O)c3ccc([N+](=O)[O-])o3)cc2Cl)CC1 | · | · | 100.6* | · | · | · | 48.3*
CC1(C)OC(=CC=Nc2ccc(Cl)cc2)OC1(C)C | -1.2 | · | 8.2 | 0.4 | · | 3.3 | ·
Cc1ccccc1C(=O)NCCCNC(=O)c1ccccn1 | · | · | 8.6 | · | · | · | ·
COc1ccc(C2=Nn3c(nnc3-c3ccc(OC)cc3)SC2)cc1 | · | 29.3* | 81.9* | 75.6* | 93.4* | 64.0* | 58.2*
COc1ccc(/C=N/Nc2snc(SC)c2C#N)cc1OC | 1.7 | 2.9 | 41.0* | 3.2 | -91.9 | -0.1 | 31.4*
COc1ccc(NC(=O)/C(Cl)=C(/Cl)S(=O)Cc2ccc(Cl)cc2)cn1 (centres undefined) | 3.5 | 2.3 | 42.1* | 85.8* | 95.9* | 100.1* | 55.8*
O=C(Nc1nc(-c2ccccn2)cs1)c1ccc(Br)s1 | 3.3 | 3.7 | 30.1* | 5.1 | 25.1 | 2.1 | 69.8*
N#Cc1c(NC(=O)/C=C/c2ccco2)sc2c1CCCC2 | 106.5* | 5.2 | 92.7* | 89.7* | 92.6* | 90.9* | 78.4*
COc1cccc(/C=N/Nc2ccnc(=O)[nH]2)c1O | · | · | 96.8* | · | · | · | 23.8*
CC(=O)c1ccc(OCc2cc(C(=O)NC3CCCCC3)no2)cc1 | · | · | -9.5 | · | · | · | ·
C=CCN=c1scc(-c2ccc3c(c2)NC(=O)CO3)n1/N=C(\C)c1ccccn1 | -1.1 | 5.8 | 41.0* | 90.5* | 51.6* | 100.4* | 30.8*
COc1ccc(CN2C(=NC(=O)C3CCCO3)SC3CS(=O)(=O)CC32)cc1 (centres undefined) | · | · | -2.0 | · | · | · | ·

Source: PubChem BioAssay (several laboratories)
